The results in this text go back to ChEMBL document CHEMBL1143671, “Antibacterial nicotinamide adenine dinucleotide synthetase inhibitors: amide- and ether-linked tethered dimers with alpha-amino acid end groups” (J Med Chem, 2007).

For assay [1], the system named is Bacillus subtilis. Nature of the assay: Antibacterial activity against Bacillus subtilis ATCC 14289. It counts as functional. A digest of the protocol:
(§1)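 Broth tube dilution MIC. Bacteria subcultured from stock onto agar and grown overnight at 37 ± 2 °C in ambient air. Overnight cultures went into broth adjusted to about 5 × 10⁸ CFU/mL. Inhibitor started at 50 µg/mL with doubling dilutions over 10 tubes in duplicate. Each tube received 0.01 mL of challenge broth.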

Assay [2] has as its system Staphylococcus aureus. Nature of the assay: Antibacterial activity against methicillin-resistant Staphylococcus aureus ATCC 33591. It counts as functional. An outline of the steps: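 Broth tube dilution MIC, performed by a contract lab. Bacteria were subcultured from stock onto agar and grown overnight at 37 ± 2 °C in ambient air. Overnight cultures went into broth adjusted to about 5 × 10⁸ CFU/mL. Inhibitor started at 50 µg/mL in doubling dilutions, 10 tubes in duplicate. Each tube received 0.01 mL of challenge broth.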

Assay [3] in a line: Inhibition of Bacillus subtilis NAD synthetase by fluorescence based assay. An outline of the steps: (§2)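 B. subtilis NAD synthetase, overexpressed and purified, 2.0 µg/mL. Coupled to yeast ADH (40 µg/mL) with 1% EtOH at pH 8.5: 58.5 mM HEPPS, 18.5 mM NH4Cl, 19.5 mM KCl, 9.75 mM MgCl2, 0.1 mM NaAD, 2.5% DMSO. No BOG; 0–0.01% Triton X-100. Started with 0.2 mM ATP. NADH read by fluorescence. Triplicate points; IC50 averaged over two experiments.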

Assay [4] has as its system Staphylococcus aureus. Put plainly: Antibacterial activity against Staphylococcus aureus ATCC 29213. In kind it is functional. An outline of the steps:
as §1

A further assay relates to Pseudomonas aeruginosa. Nature of the assay: Antibacterial activity against Pseudomonas aeruginosa ATCC 27853. In kind it is functional. A digest of the protocol:
as §1

A short description of assay [5]: (§3) Inhibition of Bacillus subtilis NAD synthetase in presence of 0.001% Triton X-100 by fluorescence based assay. A digest of the protocol: as §2
A short description of assay [6]: (§4) Inhibition of Bacillus subtilis NAD synthetase in presence of 0.01% Triton X-100 by fluorescence based assay. A digest of the protocol: as §2
Assay [7] in a line: Inhibition of yeast alcohol dehydrogenase by fluorescence based assay. The arrangement: species or system Saccharomyces cerevisiae. A digest of the protocol:
(§5)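 Yeast ADH 2.5 µg/mL in 60 mM HEPPS pH 8.5 with 0.5 mM NH4Cl, 20 mM KCl, 10 mM MgCl2, 60 mM ethanol, 2.5% DMSO and 0–0.01% Triton X-100. Started with 0.75 mM β-NAD and stopped with 1.2 M guanidine·HCl after 2 min. NADH fluorescence read at 355 nm excitation / 460 nm emission, pre-NAD blank subtracted. Triplicate points; IC50 averaged over two experiments.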

Assay [8] can be described thus: (§6) Inhibition of yeast alcohol dehydrogenase in presence of 0.001% Triton X-100 by fluorescence based assay. Details: species or system Saccharomyces cerevisiae. An outline of the steps: as §5
Assay [9] can be described thus: (§7) Inhibition of yeast alcohol dehydrogenase in presence of 0.01% Triton X-100 by fluorescence based assay. The arrangement: species or system Saccharomyces cerevisiae. A digest of the protocol: as §5
The test system of assay [10] is Bacillus subtilis. The assay is described as §3. An outline of the steps:
as §2

Assay [11] concerns Bacillus subtilis. The description is as §4. An outline of the steps:
as §2

Assay [12] deals with Saccharomyces cerevisiae. Described as §6. An outline of the steps:
as §5

The subject of assay [13] is Saccharomyces cerevisiae. The assay is described as §7. An outline of the steps:
as §5

In brackets after ≈: the same amount, converted by molar mass. Activity calls are given as the source filed them. No cut-off for these calls is given here.

With `C[N+](C)(C)[C@H](COCCCCCCCCOc1ccc(OCc2ccccc2)cc1)c1ccccc1`, the MIC worked out at 0.78 µM against Bacillus subtilis [1] and 3.13 µM against Staphylococcus aureus [2]. In assay [3], this compound had an IC50 of 38 µM.

Take `C[N+](C)(C)[C@H](C(=O)NCCCCCCCCOc1ccc(OCc2ccccc2)cc1)c1ccccc1`: the MIC in the assay with Bacillus subtilis [1] and with Staphylococcus aureus [2] was 1.56 µM throughout. In [3], this compound gave an IC50 of 45 µM.

The compound `C[N+](C)(C)[C@@H](Cc1c[nH]c2ccccc12)C(=O)OCCCCCCCCOc1ccc(OCc2ccccc2)cc1` registered an IC50 in [3] of 19 µM.

In the case of `N=C(N)N[C@@H](Cc1ccccc1)C(=O)NCCCCCCCCOc1ccc(OCc2ccccc2)cc1`, the MIC against Bacillus subtilis [1] worked out at 3.13 µM (≈ 1.62 µg/mL); with Staphylococcus aureus [2] it was 1.56 µM (≈ 0.806 µg/mL). Moreover, half-maximal inhibition in [3] (IC50) required 12 µM.

In the case of `C[N+](C)(C)[C@@H](Cc1ccccc1)C(=O)NCCCCCCCCOc1ccc(OCc2ccccc2)cc1`, the MIC against Staphylococcus aureus [4] is 0.78 µM; against Bacillus subtilis [1] it was 0.39 µM; in the assay on Staphylococcus aureus [2], 0.78 µM; in the assay on Pseudomonas aeruginosa, more than 50 µM. The IC50 in assay [3] is 40 µM; in assay [5] it was 27.8 µM; in assay [6], 104 µM; in assay [7], more than 1500 µM; in [8], more than 1500 µM; in assay [9], more than 1500 µM.

As for `COc1cccc(OC)c1C(=O)N[C@@H]1C(=O)N2[C@@H]1SC(C)(C)[C@@H]2C(=O)O` [METHICILLIN], the MIC was determined as 1 µM (≈ 0.38 µg/mL) with Staphylococcus aureus [4] and 32 µM (≈ 12.2 µg/mL) against Staphylococcus aureus [2].

In the case of `O=C(O)c1cn(C2CC2)c2cc(N3CCNCC3)c(F)cc2c1=O` [CIPROFLOXACIN], the MIC in the assay on Bacillus subtilis [1] and with Staphylococcus aureus [2] was 0.5 µM (≈ 0.166 µg/mL) each time.

`C[N+](C)(C)[C@H](COCCCCCCCCOc1ccc(OCc2ccccc2)cc1)Cc1ccccc1`: the MIC in the assay on Staphylococcus aureus [4] was 0.78 µM; against Bacillus subtilis [1], 0.39 µM; against Staphylococcus aureus [2], 1.56 µM; against Pseudomonas aeruginosa, more than 50 µM. Moreover, in assay [3], it took 21 µM to reach half-maximal inhibition (IC50).

As to `CO[C@H]1/C=C/O[C@@]2(C)Oc3c(C)c(O)c4c(O)c(c(/C=N/N5CCN(C)CC5)c(O)c4c3C2=O)NC(=O)/C(C)=C\C=C\[C@H](C)[C@H](O)[C@@H](C)[C@@H](O)[C@@H](C)[C@H](OC(C)=O)[C@@H]1C` [RIFAMPIN], the MIC in the assay with Bacillus subtilis [1] was 1.5 µM (≈ 1.23 µg/mL). That is a single-digit micromolar value.

Take `N=C(N)N[C@H](COCCCCCCCCOc1ccc(OCc2ccccc2)cc1)c1ccccc1`: the MIC with Bacillus subtilis [1] worked out at 3.13 µM (≈ 1.53 µg/mL); in the assay on Staphylococcus aureus [2], 0.78 µM (≈ 0.382 µg/mL). Moreover, the IC50 in [3] worked out at 11 µM.

With `N=C(N)N[C@H](COCCCCCCCCOc1ccc(OCc2ccccc2)cc1)Cc1ccccc1`, the MIC with Bacillus subtilis [1] worked out at 3.13 µM (≈ 1.58 µg/mL); in the assay with Staphylococcus aureus [2], 0.78 µM (≈ 0.393 µg/mL). In assay [3], this compound came in with an IC50 of 11 µM.

With `N=C(N)N[C@H](C(=O)NCCCCCCCCOc1ccc(OCc2ccccc2)cc1)c1ccccc1`, the MIC in the assay on Bacillus subtilis [1] and against Staphylococcus aureus [2] was 1.56 µM (≈ 0.784 µg/mL) throughout. In addition, the IC50 in assay [3] was 19 µM.

In the case of `C[N+](C)(C)c1ccc(CC(=O)OCCCCCCCCOc2ccc(OCc3ccccc3)cc2)cc1`, the MIC against Staphylococcus aureus [4] was 9.4 µM; against Bacillus subtilis [1], 2 µM; in the assay on Staphylococcus aureus [2], 6.2 µM; against Pseudomonas aeruginosa, more than 50 µM. This compound also returned an IC50 in [3] of 41 µM.

For the compound `C[N+](C)(C)[C@@H](Cc1ccc(O)cc1)C(=O)OCCCCCCCCOc1ccc(OCc2ccccc2)cc1`, the MIC against Bacillus subtilis [1] is 1.56 µM; against Staphylococcus aureus [2], 3.13 µM. Also, in assay [3], inhibition was half-maximal at 53 µM (IC50).

As for `C[C@H]1c2cccc(O)c2C(=O)C2=C(O)[C@]3(O)C(=O)C(C(N)=O)=C(O)[C@@H](N(C)C)[C@@H]3[C@@H](O)[C@@H]21` [DOXYCYCLINE], the MIC in the assay with Staphylococcus aureus [4] is 1.56 µM (≈ 0.693 µg/mL); in the assay with Bacillus subtilis [1], 1.56 µM (≈ 0.693 µg/mL); in the assay on Staphylococcus aureus [2], more than 30 µM.

Take `CC1(C)S[C@@H]2[C@H](NC(=O)[C@H](N)c3ccccc3)C(=O)N2[C@H]1C(=O)O` [AMPICILLIN]: the MIC is 0.2 µM (≈ 0.0699 µg/mL) in the assay with Bacillus subtilis [1] and more than 50 µM against Staphylococcus aureus [2].

For the compound `C[N+](C)(C)[C@@H](Cc1ccccc1)C(=O)OCCCCCCCCOc1ccc(OCc2ccccc2)cc1`, the MIC against Staphylococcus aureus [4] is 0.78 µM; with Bacillus subtilis [1] it was 0.78 µM; in the assay on Staphylococcus aureus [2], 0.78 µM; against Pseudomonas aeruginosa it was more than 50 µM. Besides, the IC50 came to 22 µM in assay [3]; 16.5 µM in assay [5]; 37 µM in assay [6]; 27 µM in assay [7]; 69 µM in assay [8]; 266 µM in assay [9].

Turning to `Clc1ccccc1C(c1ccccc1)(c1ccccc1)n1ccnc1` [CLOTRIMAZOLE], the IC50 is more than 1500 µM in [3] and 96.5 µM in assay [7]. For the same compound, the outcome in the assay on Bacillus subtilis [10], in the assay with Bacillus subtilis [11], in the assay on Saccharomyces cerevisiae [12] and in the assay on Saccharomyces cerevisiae [13] was inactive.

For orientation: MIC means the lowest concentration found to suppress growth. A low value points to greater potency. As a reminder, the IC50 is the concentration at which inhibition is half-maximal.
